RGS4 inh = RGS4 inhibitors, primary screen, cell-based, HEK293 M3R inducible RGS4, calcium flux; Regulator of G-protein signaling 4 (Homo sapiens), P49798; Fluo-4 calcium flux; stronger effect = higher value; triggered by carbachol at its EC20; B-score at 10 µM; hit rate 0.45% among 310,000; AID 463165, 2010;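 active = B-score, a plate-corrected calcium signal, over three deviations above library mean, with baseline fluorescence within five deviations of library mean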;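 note: RGS4 expression induced by doxycycline in cells with stable M3 receptor; B-score is computed from the integrated fluorescence ratio over baseline after carbachol; higher B-score means a larger calcium signal and so more RGS4 inhibition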
Target sequence (P49798 whole entry, looked up): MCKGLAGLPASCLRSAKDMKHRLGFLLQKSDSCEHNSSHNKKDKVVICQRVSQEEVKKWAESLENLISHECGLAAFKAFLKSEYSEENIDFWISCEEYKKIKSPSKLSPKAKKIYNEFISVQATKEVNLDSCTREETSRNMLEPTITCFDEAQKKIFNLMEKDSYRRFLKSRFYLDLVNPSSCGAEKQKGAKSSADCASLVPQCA
MrgX1 allo act = positive allosteric modulators of MrgX1, primary screen, HEK293 cells, Fluo-4 calcium flux | FDSS; stronger effect = higher value | B-score at 10 µM | hit rate 0.63% among 310,000;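 active = plate-corrected calcium response at least 3 library SD above typical, normal starting fluorescence, not activating the receptor alone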;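 note: compound read alongside a low EC10 to EC30 dose of BAM8-22 agonist; peak minus trough fluorescence over baseline measured at the second addition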
Target sequence (Q96LB2 whole entry, looked up): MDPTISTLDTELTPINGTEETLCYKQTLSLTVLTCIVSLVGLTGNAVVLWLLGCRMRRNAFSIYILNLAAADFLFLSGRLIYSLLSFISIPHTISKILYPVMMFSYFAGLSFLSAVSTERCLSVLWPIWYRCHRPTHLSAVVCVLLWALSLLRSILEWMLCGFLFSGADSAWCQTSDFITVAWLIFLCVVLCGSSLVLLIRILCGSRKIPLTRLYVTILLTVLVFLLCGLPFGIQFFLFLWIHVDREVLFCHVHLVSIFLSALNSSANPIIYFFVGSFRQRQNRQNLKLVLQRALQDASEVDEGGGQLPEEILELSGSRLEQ
RGS4 act = RGS4 potentiators or activators, primary screen, cell-based, HEK293 M3R inducible RGS4, calcium flux; carbachol calcium flux Fluo4; stronger effect = lower value; B-score at 10 µM; hit rate 0.92% among 310,000;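 active = B-score of the integrated calcium signal more than 4 SD below the library mean, with starting fluorescence not abnormally high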;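 note: negative B-score means reduced calcium response which marks RGS4 activation or potentiation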
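Material: Inducible-RGS4 HEK293 cells carrying M3 receptor; also added: carbachol at ECmax as muscarinic agonist stimulus; incubation: compound preincubation 20 min at room temperature before agonist; signal: Fluo4-AM (2 µM) calcium-flux fluorescence, kinetic read; measure: integrated calcium ratio converted to B score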
MrgX1 agonist = agonists of human MrgX1 receptor, primary screen, HEK293 cells, Fluo-4 calcium flux. Mas-related G-protein coupled receptor member X1 (Homo sapiens), Q96LB2. Fluo-4 calcium fluorescence, agonist mode; stronger effect = higher value. B-score at 10 µM. hit rate 0.44% among 310,000;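 active = calcium response B-score plate-corrected fluorescence ratio at least 3 library SD, with starting fluorescence B-score inside 5 SD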
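times = overnight plating, then 30 min 37 °C plus 30 min room-temperature dye loading | assay system = stable human MrgX1 HEK293 cell line | input = fifteen thousand cells per well | signal = kinetic calcium dye fluorescence, Fluo-4 NW | dosing = compound delivered in addition one of three | read-out = B-scored fluorescence response ratio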
MrgX1 antag = antagonists of human MrgX1 receptor, primary screen, HEK293 cells, Fluo-4 calcium flux; Mas-related G-protein coupled receptor member X1 (Homo sapiens), Q96LB2; BAM8-22 antagonism; stronger effect = lower value; B-score at 10 µM; hit rate 1.3% among 310,000;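 active = calcium-response B-score plate-corrected more than 3 library SD below zero, starting fluorescence within 5 deviations, no agonist response on first addition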;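 note: peak minus trough fluorescence over baseline after final BAM8-22 challenge near maximal dose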
Active calls of the source: *; i = inactive; . = no result given; ! = not confirmed by another sample. A selection: hits, their analogues and other compounds. The true share with any hit is near 3.5%.

SMILES	RGS4 inh	MrgX1 allo act	RGS4 act	MrgX1 agonist	MrgX1 antag
COCCn1nnnc1C(c1cccs1)N1CCN(c2nc3ccccc3s2)CC1 (configuration not stated)	i	i	i	i	i
CCn1c2ccc(F)cc2c2nnc(SCCN3CCCCC3)nc21	i	i	-7*	i	i
Cc1cc(-n2cccn2)ccc1CN1CCN(CC(C)C)C(CCO)C1 (configuration not stated)	i	i	-7.3*	i	i
OCC[C@H]1C[C@H](O)[C@@H](O)[C@@]2(CCCO2)O1	i	i	i	i	i
CCOc1cc2c(cc1/C=C/c1noc(C)c1[N+](=O)[O-])OC(C)C2 (configuration not stated)	i	i	i	41*	i
COc1ccc(S(=O)(=O)N2CC(C)N(C(=O)N(C)C)C2C(C)C)cc1 (configuration not stated)	i	i	i	i	i
CCOC(=O)CSc1nc(N)c(C#N)c(-c2cccs2)c1C#N	i	i	i	i	i
C/C=C\C=C\C(=O)Nc1cccc(C2=NOC3(C2)C[C@@H](C(N)=O)N(C(=O)C(c2ccccc2)c2ccccc2)C3)c1 (some centres not stated)	i	i	i	i	i
CCCN(C(=O)CSc1nnnn1-c1ccccc1OC)C1CCS(=O)(=O)C1 (configuration not stated)	i	i	i	i	i
CC(=O)NN1C(=O)/C(=C\c2ccccc2)SC1=S	i	9.5*	i	i	i
CCCN(CCC)C1=N/C(=C\c2ccco2)C(=O)N1c1ccccc1	i	6.9*	i	i	i
CCn1nc(C)cc1-c1nnc(Sc2ncc([N+](=O)[O-])s2)n1C	i	i	-7.9*	38*	i
CCCCCCCC[n+]1cccc2c3ccccc3ccc21	i	i	-9.9*	i	i
COc1ccc(CCNC(=O)CSc2nc(=O)[nH]c3c2CCC3)cc1OC	i	i	i	i	i
Cc1cc2nc3ccc(=[N+](C)C)cc-3sc2cc1N	i	.	-8.4*	.	.
COCCN(C(=O)CCc1ccccc1OC)c1nnc(-c2cccnc2)s1	i	i	i	i	i
COc1ccc(OC)c(CCNC(=O)c2ccc3c(=O)[nH]c4c(C(=O)NC(C)C)sc(=S)n4c3c2)c1	i	i	-8.8*	i	-8*
CCc1nnc(NC(=O)CN2CCN(S(C)(=O)=O)CC2)s1	i	i	i	i	i
CCOc1ccc(NC(=O)CSc2nnc(CCNC(=O)c3ccc(OC)cc3)n2C)cc1	i	i	i	i	-6.3*
CCOC(=O)C[C@H]1c2ccccc2S(=O)(=O)N1c1cccc(OC)c1	i	i	i	i	i
Cc1ccc(C(=O)NCc2ccc3c(c2)OCO3)o1	i	i	i	i	i
COc1cc(OC)cc(C(=O)NNC(=O)NC2CCCCC2)c1	i	i	i	i	-7*
O=C(NCC(=O)N1CCCCCC1)c1ccc(Br)cc1	i	i	i	i	i
CCOc1ccc(C2C=C(c3ccc(C)cc3)Nc3ncnn32)cc1 (configuration not stated)	i	i	i	30*	i
COc1ccc(Cl)cc1C(=O)NNC(=S)NC(=O)c1ccc(F)c(F)c1	i	i	i	i	-5.9*
SMILES	RGS4 inh	MrgX1 allo act	RGS4 act	MrgX1 agonist	MrgX1 antag
CCOC(=O)c1c(-c2ccccc2)oc2ccc(OCC(O)CNCCN(C)C)cc12 (configuration not stated)	i	i	-7.6*	i	i
Cc1cccc(C)c1Nc1nnc(SCC(=O)c2ccc(Br)s2)s1	i	i	-7.7*	i	i
CC(C)c1ccc(/C=N/NC(=O)CCNC(=O)c2ccccc2)cc1	i	i	i	i	i
Cc1nn2c(-c3ccccn3)ccnc2c1Br	i	i	i	i	i
CCOc1ccccc1NC(=O)C1(S(=O)(=O)c2ccc(Cl)cc2)CC1	i	i	-7*	i	i
COc1cc(/C=C2/C(=N)N3N=C(CC(=O)N4CCOCC4)SC3=NC2=O)ccc1OCc1ccc(F)cc1	i	16*	i	i	i
COc1ccc(CN2CCCC(C(=O)c3cccc(C(F)(F)F)c3)C2)cc1O (configuration not stated)	i	i	-7.6*	i	i
C/C(=N\NC(=O)c1nc2ccccn2c1C)c1cc2ccccc2o1	i	i	i	i	i
Cc1ccc(S(=O)(=O)N(CC(=O)N2CCCCCC2)c2ccccc2)cc1	i	i	i	i	i
CCOC(=O)/C(C#N)=C/c1c(N2CCN(c3ccccc3)CC2)nc2c(C)cccn2c1=O	i	i	-7.8*	i	i
O=C(NCc1cccnc1)c1ccc(-c2ccccc2[N+](=O)[O-])o1	i	i	i	i	-5.9*
O=C(CCN1CCC(c2cccs2)=N1)c1cccs1	i	i	i	i	i
CCOC(=O)C1(Cc2cccc(Cl)c2)CCCN(C(=O)c2cnn(CC)c2)C1 (configuration not stated)	i	i	i	i	i
CCOC(=O)CC(=O)CSc1nc(-c2cccnc2)cc(C)c1C#N	i	i	i	i	-4.9*
C#CCN1C(=O)C(O)(CC(=O)/C=C/C=C/c2ccccc2)c2ccccc21 (configuration not stated)	i	6.7*	i	i	i
Cc1ccc(C(C)C)c(OCCNC(=O)c2cncc(Br)c2)c1	i	i	i	i	i
COc1ccc(F)cc1Cn1nc(C(=O)O)c2ccccc2c1=O	i	i	i	i	i
O=C(CCCl)N1CCN(c2nc(-c3ccccc3)cs2)CC1	i	i	i	i	i
COc1ccccc1-c1cn[nH]c1-c1ccc(OCC(=O)NN)cc1O	i	i	i	i	i
CCOc1ccc(NC(=O)COC(=O)Cc2ccc(S(=O)(=O)N3CCOCC3)s2)cc1	i	i	i	i	i
Cc1ccc(N(CC2CO2)S(=O)(=O)c2ccc([N+](=O)[O-])cc2)cc1 (configuration not stated)	i	7.4*	i	i	i
Cc1ccc2nc(-c3ccccc3)cc(C(=O)N(C)CC(=O)Nc3ccccc3Br)c2c1	i	i	-9.2*	i	i

Screening data from PubChem.
